Converted amounts (≈) assume the structure as drawn. The source made the active and inactive calls. No cut-off for these calls is given here.
Columns and labels:
[1] = tested on: Staphylococcus aureus; experiment: Antibacterial activity against epidemic methicillin-resistant Staphylococcus aureus 15 expressing MecA at 256 ug/mL after 18 hrs by microtiter plate method; type: functional, organism-based
[2] = tested on: Staphylococcus aureus; experiment: Antibacterial activity against Staphylococcus aureus RN4220 expressing MsrA efflux transporter at 256 ug/mL after 18 hrs by microtiter plate method; type: functional, organism-based
Summary of the method: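 Strain pre-grown on nutrient agar for 24 h at 37 °C. Inoculum matched to the 0.5 McFarland standard in normal saline and diluted to a final 5 × 10^5 cfu/mL in microtiter wells. Plates incubated 18 h at 37 °C. MIC taken as the lowest concentration with no bacterial growth, determined in duplicate.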

[3] = tested on: Staphylococcus aureus; experiment: Antibacterial activity against methicillin-resistant Staphylococcus aureus XU212 expressing TetK efflux pump and MecA at 256 ug/mL after 18 hrs by microtiter plate method; type: functional, organism-based
[4] = tested on: Staphylococcus aureus; experiment: Antibacterial activity against multidrug-resistant Staphylococcus aureus SA-1199B overexpressing NorA efflux transporter at 256 ug/mL after 18 hrs by microtiter plate method; type: functional, organism-based
[5] = tested on: Staphylococcus aureus; experiment: Antibacterial activity against Staphylococcus aureus RN4220 expressing MsrA efflux transporter after 18 hrs by microtiter plate method; type: functional; settings: for MIC: RN4220, 18 h
Summary of the method: (§1)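 Broth microdilution MIC. Strains were grown on nutrient agar for 24 h at 37 °C. Inoculum was made to the 0.5 McFarland standard in normal saline and diluted to a final 5 × 10^5 cfu/mL. Plates were incubated for 18 h at 37 °C. MIC was taken as the lowest concentration with no observed growth, determined in duplicate.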

[6] = tested on: Staphylococcus aureus; experiment: Antibacterial activity against epidemic methicillin-resistant Staphylococcus aureus 15 expressing MecA after 18 hrs by microtiter plate method; type: functional; summary of the method: as §1
[7] = tested on: Staphylococcus aureus; experiment: Antibacterial activity against multidrug-resistant Staphylococcus aureus SA-1199B overexpressing NorA efflux transporter after 18 hrs by microtiter plate method; type: functional; summary of the method: as §1
[8] = tested on: Staphylococcus aureus; experiment: Antibacterial activity against methicillin-susceptible Staphylococcus aureus ATCC 25923 after 18 hrs by microtiter plate method; type: functional; settings: for MIC: ATCC 25923, 18 h; summary of the method: as §1
[9] = tested on: Staphylococcus aureus; experiment: Antibacterial activity against methicillin-resistant Staphylococcus aureus XU212 expressing TetK efflux pump and MecA after 18 hrs by microtiter plate method; type: functional; summary of the method: as §1

| Structure (SMILES) | Activity [1] | Activity [2] | Activity [3] | Activity [4] | MIC [5] | MIC [6] | MIC [7] | MIC [8] | MIC [9] | further results |
| --- | --- | --- | --- | --- | --- | --- | --- | --- | --- | --- |
| CC(C)=C[C@@]1(O)C(=O)C(C)(C)C(=O)C(C)(C)[C@@H]1O[C@@H]1O[C@H](COC(=O)c2cc(O)c(O)c(O)c2)[C@@H](O)[C@H](O)[C@H]1O | inactive | inactive | inactive | inactive |  |  |  |  |  |  |
| CCn1cc(C(=O)O)c(=O)c2cc(F)c(N3CCNCC3)cc21 [NORFLOXACIN] |  |  |  |  | 2 µg/mL (≈ 6.26 µM) | 0.5 µg/mL (≈ 1.57 µM) | 32 µg/mL (≈ 100 µM) | 1 µg/mL (≈ 3.13 µM) | 4 µg/mL (≈ 12.5 µM) |  |
| CC1(C)C=C2C(=O)C(C)(C)C(=O)C(C)(C)C2(O)OO1 (stereo not drawn) |  |  |  |  |  |  |  |  |  | Activity [5]: inactive; Activity [6]: inactive; Activity [7]: inactive; Activity [8]: inactive; Activity [9]: inactive |
| CC(C)CC1(O)C(=O)C(C)(C)C(O[C@@H]2O[C@H](COC(=O)c3cc(O)c(O)c(O)c3)[C@@H](O)[C@H](O)[C@H]2O)C(C)(C)C1=O (stereo partly drawn) [GALLOMYRTUCOMMULONE B] |  |  |  |  | 128 µg/mL (≈ 224 µM) | 128 µg/mL (≈ 224 µM) | 128 µg/mL (≈ 224 µM) | 64 µg/mL (≈ 112 µM) | 128 µg/mL (≈ 224 µM) |  |
| CC(C)=C[C@]1(O)C(=O)C(C)(C)C(=O)C(C)(C)[C@@H]1O[C@@H]1O[C@H](COC(=O)c2cc(O)c(O)c(O)c2)[C@@H](O)[C@H](O)[C@H]1O | inactive | inactive | inactive | inactive |  |  |  |  |  |  |
| CC(C)C[C@]1(O)C(=O)C(C)(C)C(=O)C(C)(C)[C@@H]1O[C@@H]1O[C@H](COC(=O)c2cc(O)c(O)c(O)c2)[C@@H](O)[C@H](O)[C@H]1O [GALLOMYRTUCOMMULONE A] |  |  |  |  | 128 µg/mL (≈ 224 µM) | 128 µg/mL (≈ 224 µM) | 256 µg/mL (≈ 449 µM) | 128 µg/mL (≈ 224 µM) | 256 µg/mL (≈ 449 µM) |  |

Source: ChEMBL document CHEMBL1157252, “Antibacterial galloylated alkylphloroglucinol glucosides from myrtle (Myrtus communis)” (2006)
